Measurements reported in ChEMBL document CHEMBL6109036, “Azo derivatives of monoterpenes as anti-Helicobacter pylori agents: from synthesis to structure-based target investigation” (RSC Med Chem, 2025).
In brackets after ≈: the same amount, converted by molar mass.

Legend:
[1] = test system: Helicobacter pylori; assay: Anti-bacterial activity against Helicobacter pylori Clinical isolate F1 measured after 72 hrs incubation by modified broth dilution method; type: functional
[2] = Cytotoxicity against SV40-immortalized non-tumorigenic human GES1 cells assessed as cell viability measured after 24 hrs by Alamar blue assay; type: toxicity, cell-based
Outline: (§1)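 GES-1 cells grown in RPMI with 10% FCS, glutamine, pen/strep and 10 mM HEPES at 37 °C, 5% CO2. Exposed to increasing concentrations for 24, 48 or 72 h. Alamar blue then added for 4 h at 37 °C and read at 540 and 630 nm. Percent reduction relative to untreated cells (100%).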

[3] = test system: Helicobacter pylori; assay: Anti-bacterial activity against Helicobacter pylori Clinical isolate F4 measured after 72 hrs incubation by modified broth dilution method; type: functional
[4] = test system: Pseudomonas aeruginosa; assay: Anti-bacterial activity against non-lactose fermenting Pseudomonas aeruginosa ATCC 27853 measured after 24 hrs incubation by modified broth dilution method; conditions: ATCC 27853, 24 h
[5] = test system: Escherichia coli; assay: Anti-bacterial activity against lactose fermenting Escherichia coli ATCC 25922 measured after 24 hrs incubation by modified broth dilution method; conditions: ATCC 25922, 24 h
[6] = Cytotoxicity against human HIEC-6 cells assessed as cell viability measured after 72 hrs by MTT assay
[7] = test system: Helicobacter pylori; assay: Bactericidal against Helicobacter pylori measured after 72 hrs of incubation under microaerophilic conditions by modified broth dilution method; type: functional
Outline: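 Wells with no visible growth in the MIC assay spotted (10 μL) onto Skirrow agar. Plates incubated 72 h at 37 °C, microaerophilic, 100% humidity. Triplicate, on at least three different days.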

[8] = Cytotoxicity against human HIEC-6 cells assessed as cell viability measured after 48 hrs by MTT assay
[9] = test system: Helicobacter pylori; assay: Bactericidal activity against Helicobacter pylori Clinical isolate F1 measured after 72 hrs of incubation under microaerophilic conditions by modified broth dilution method; type: functional; conditions: read-out: MBC99.9
Outline: (§2)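 H. pylori (NCTC 11637, F1, 23, F4). Wells with no visible growth in the MIC assay spotted (10 μL) onto Skirrow agar. Plates incubated 72 h at 37 °C, microaerophilic, 100% humidity. MBC = concentration killing 99.9% of the initial inoculum. Triplicate, on at least three different days.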

[10] = test system: Helicobacter pylori; assay: Bactericidal activity against Helicobacter pylori NCTC 11637 measured after 72 hrs of incubation under microaerophilic conditions by modified broth dilution method; type: functional; conditions: read-out: MBC99.9; outline: as §2
[11] = test system: Helicobacter pylori; assay: Anti-bacterial activity against Helicobacter pylori Clinical isolate 23 measured after 72 hrs incubation by modified broth dilution method; type: functional
[12] = test system: Helicobacter pylori; assay: Bactericidal activity against Helicobacter pylori Clinical isolate 23 measured after 72 hrs of incubation under microaerophilic conditions by modified broth dilution method; type: functional; conditions: read-out: MBC99.9; outline: as §2
[13] = test system: Helicobacter pylori; assay: Bactericidal against Helicobacter pylori Clinical isolate F4 measured after 72 hrs of incubation under microaerophilic conditions by modified broth dilution method; type: functional; conditions: read-out: MBC99.9; outline: as §2
[14] = test system: Helicobacter pylori; assay: Anti-bacterial activity against Helicobacter pylori NCTC 11637 measured after 72 hrs incubation by modified broth dilution method; type: functional
[15] = test system: Staphylococcus aureus; assay: Anti-bacterial activity against Gram-positive Staphylococcus aureus ATCC 29213 measured after 24 hrs incubation by modified broth dilution method; conditions: ATCC 29213, 24 h
[16] = Cytotoxicity against human HIEC-6 cells assessed as cell viability measured after 24 hrs by MTT assay
[17] = test system: Pseudomonas aeruginosa; assay: Bactericidal against non-lactose fermenting Pseudomonas aeruginosa ATCC 27853 measured after 24 hrs of incubation by broth microdilution method; conditions: ATCC 27853, 24 h, read-out: MBC99.9
[18] = test system: Helicobacter pylori; assay: Anti-bacterial activity against Helicobacter pylori measured after 72 hrs incubation by modified broth dilution method; type: functional
[19] = test system: Staphylococcus aureus; assay: Bactericidal against Gram-positive Staphylococcus aureus ATCC 29213 measured after 24 hrs of incubation by broth microdilution method; conditions: ATCC 29213, 24 h, read-out: MBC99.9
[20] = test system: Escherichia coli; assay: Bactericidal against lactose fermenting Escherichia coli ATCC 25922 measured after 24 hrs of incubation by broth microdilution method; conditions: ATCC 25922, 24 h, read-out: MBC99.9
[21] = Cytotoxicity against SV40-immortalized non-tumorigenic human GES1 cells assessed as cell viability measured after 72 hrs by Alamar blue assay; type: toxicity, cell-based; outline: as §1
[22] = Cytotoxicity against SV40-immortalized non-tumorigenic human GES1 cells assessed as cell viability measured after 48 hrs by Alamar blue assay; type: toxicity, cell-based; outline: as §1

Row | Compound | MIC [1] | MIC [3] | MBC90 [7] | MBC [9] | MBC [10] | MIC [11] | MBC [12] | MBC [13] | MIC [14] | MIC50 [18] | MIC90 [18] | further results
1 | Cc1cc(O)c(C(C)C)cc1/N=N/c1ccc([N+](=O)[O-])cc1 | 2 µg/mL (≈ 6.68 µM) | 4 µg/mL (≈ 13.4 µM) | 4 µg/mL (≈ 13.4 µM) | 2 µg/mL (≈ 6.68 µM) | 2 µg/mL (≈ 6.68 µM) | 2 µg/mL (≈ 6.68 µM) | 2 µg/mL (≈ 6.68 µM) | 4 µg/mL (≈ 13.4 µM) | 2 µg/mL (≈ 6.68 µM) | 2 µg/mL (≈ 6.68 µM) | 4 µg/mL (≈ 13.4 µM) | IC50 at 24 h [2]: 12.1 µg/mL (≈ 40.4 µM); MIC [4]: > 128 µg/mL; MIC [5]: > 128 µg/mL; IC50 at 72 h [6]: 7.61 µg/mL (≈ 25.4 µM); IC50 at 48 h [8]: 7.61 µg/mL (≈ 25.4 µM); MIC [15]: 2 µg/mL (≈ 6.68 µM); IC50 at 24 h [16]: 13.6 µg/mL (≈ 45.4 µM); MBC [17]: > 128 µg/mL; MBC [19]: 32 µg/mL (≈ 107 µM); MBC [20]: > 128 µg/mL; IC50 at 72 h [21]: 8.44 µg/mL (≈ 28.2 µM)
2 | Cc1ccc(C(C)C)c(/N=N/c2ccc([N+](=O)[O-])cc2)c1O | 2 µg/mL (≈ 6.68 µM) | 4 µg/mL (≈ 13.4 µM) | 4 µg/mL (≈ 13.4 µM) | 4 µg/mL (≈ 13.4 µM) | 2 µg/mL (≈ 6.68 µM) | 2 µg/mL (≈ 6.68 µM) | 2 µg/mL (≈ 6.68 µM) | 4 µg/mL (≈ 13.4 µM) | 2 µg/mL (≈ 6.68 µM) | 2 µg/mL (≈ 6.68 µM) | 4 µg/mL (≈ 13.4 µM) | IC50 at 24 h [2]: 15 µg/mL (≈ 50.1 µM); MIC [4]: > 128 µg/mL; MIC [5]: > 128 µg/mL; IC50 at 72 h [6]: 13.3 µg/mL (≈ 44.3 µM); IC50 at 48 h [8]: 13.4 µg/mL (≈ 44.7 µM); IC50 at 48 h [22]: 12.1 µg/mL (≈ 40.4 µM); MIC [15]: 2 µg/mL (≈ 6.68 µM); IC50 at 24 h [16]: 15.1 µg/mL (≈ 50.3 µM); MBC [17]: > 128 µg/mL; MBC [19]: 32 µg/mL (≈ 107 µM); MBC [20]: > 128 µg/mL; IC50 at 72 h [21]: 12 µg/mL (≈ 40.2 µM)
3 | Cc1ncc([N+](=O)[O-])n1CCO [METRONIDAZOLE] | 2 µg/mL (≈ 11.7 µM) | 32 µg/mL (≈ 187 µM) | 256 µg/mL (≈ 1500 µM) | 2 µg/mL (≈ 11.7 µM) | 256 µg/mL (≈ 1500 µM) | 1 µg/mL (≈ 5.84 µM) | 1 µg/mL (≈ 5.84 µM) | 32 µg/mL (≈ 187 µM) | 256 µg/mL (≈ 1500 µM) | 2 µg/mL (≈ 11.7 µM) | 256 µg/mL (≈ 1500 µM) | –
4 | COc1cccc(C=O)c1O | 4 µg/mL (≈ 26.3 µM) | 8 µg/mL (≈ 52.6 µM) | – | 4 µg/mL (≈ 26.3 µM) | 16 µg/mL (≈ 105 µM) | 16 µg/mL (≈ 105 µM) | 16 µg/mL (≈ 105 µM) | 8 µg/mL (≈ 52.6 µM) | 8 µg/mL (≈ 52.6 µM) | 8 µg/mL (≈ 52.6 µM) | 16 µg/mL (≈ 105 µM) | MBC ([7]; Helicobacter pylori, read-out: MBC99.9): 16 µg/mL (≈ 105 µM)
5 | Cc1cc(O)c(C(C)C)cc1/N=N/c1ccccc1Cl | 4 µg/mL (≈ 13.9 µM) | 4 µg/mL (≈ 13.9 µM) | 8 µg/mL (≈ 27.7 µM) | 4 µg/mL (≈ 13.9 µM) | 4 µg/mL (≈ 13.9 µM) | 4 µg/mL (≈ 13.9 µM) | 8 µg/mL (≈ 27.7 µM) | 4 µg/mL (≈ 13.9 µM) | 4 µg/mL (≈ 13.9 µM) | 4 µg/mL (≈ 13.9 µM) | 4 µg/mL (≈ 13.9 µM) | –
6 | C=CCc1cc(/N=N/c2cccc3ccccc23)c(O)c(OC)c1 | > 128 µg/mL | > 128 µg/mL | >128 µg/mL | > 128 µg/mL | 128 µg/mL (≈ 402 µM) | > 128 µg/mL | > 128 µg/mL | > 128 µg/mL | 128 µg/mL (≈ 402 µM) | > 128 µg/mL | > 128 µg/mL | –
7 | COc1ccc(/N=N/c2cc(C)c(O)cc2C(C)C)cc1 | 4 µg/mL (≈ 14.1 µM) | 4 µg/mL (≈ 14.1 µM) | 8 µg/mL (≈ 28.1 µM) | 4 µg/mL (≈ 14.1 µM) | 8 µg/mL (≈ 28.1 µM) | 8 µg/mL (≈ 28.1 µM) | 8 µg/mL (≈ 28.1 µM) | 4 µg/mL (≈ 14.1 µM) | 8 µg/mL (≈ 28.1 µM) | 4 µg/mL (≈ 14.1 µM) | 8 µg/mL (≈ 28.1 µM) | –
8 | COc1cc(C=O)cc(/N=N/c2ccc(C)cc2)c1O | 2 µg/mL (≈ 7.4 µM) | 8 µg/mL (≈ 29.6 µM) | 8 µg/mL (≈ 29.6 µM) | 2 µg/mL (≈ 7.4 µM) | 4 µg/mL (≈ 14.8 µM) | 8 µg/mL (≈ 29.6 µM) | 8 µg/mL (≈ 29.6 µM) | 8 µg/mL (≈ 29.6 µM) | 4 µg/mL (≈ 14.8 µM) | 4 µg/mL (≈ 14.8 µM) | 8 µg/mL (≈ 29.6 µM) | –
9 | COc1ccc(/N=N/c2cc(C(C)C)c(O)c(/N=N/c3ccc(OC)cc3)c2C)cc1 | 128 µg/mL (≈ 306 µM) | 128 µg/mL (≈ 306 µM) | >128 µg/mL | > 128 µg/mL | > 128 µg/mL | 128 µg/mL (≈ 306 µM) | > 128 µg/mL | > 128 µg/mL | > 128 µg/mL | 128 µg/mL (≈ 306 µM) | > 128 µg/mL | –
10 | COc1ccc(/N=N/c2cc(C(C)C)c(O)cc2C)cc1 | 4 µg/mL (≈ 14.1 µM) | 2 µg/mL (≈ 7.03 µM) | 4 µg/mL (≈ 14.1 µM) | 4 µg/mL (≈ 14.1 µM) | 4 µg/mL (≈ 14.1 µM) | 4 µg/mL (≈ 14.1 µM) | 4 µg/mL (≈ 14.1 µM) | 2 µg/mL (≈ 7.03 µM) | 4 µg/mL (≈ 14.1 µM) | 4 µg/mL (≈ 14.1 µM) | 4 µg/mL (≈ 14.1 µM) | –
